Measured values as given in ChEMBL document CHEMBL4052595, “Application of Residual Dipolar Couplings and Selective Quantitative NOE to Establish the Structures of Tetranortriterpenoids from Xylocarpus rumphii” (J Nat Prod, 2017).
Activity calls are given as the source filed them.

Key:
Assay type in all cases: functional, cell-based
BT-549 = test: Growth inhibition of human BT549 cells at 10^-5 M incubated for 48 hrs by sulforhodamine B assay
Procedure, shortened: (§1)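 Run in the NCI59 one-dose cell-line screen, with each compound tested at a single concentration of 1 × 10−5 M.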

T47D = test: Growth inhibition of human T47D cells at 10^-5 M incubated for 48 hrs by sulforhodamine B assay
Procedure, shortened: (§2)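 Tested at a single concentration of 1 × 10−5 M as part of the NCI59 cell-line one-dose screen.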

Hs-578T = test: Growth inhibition of human Hs 578T cells at 10^-5 M incubated for 48 hrs by sulforhodamine B assay; procedure, shortened: as §1
MCF7 = test: Growth inhibition of human MCF7 cells at 10^-5 M incubated for 48 hrs by sulforhodamine B assay; procedure, shortened: as §1
MDA-MB-231 = test: Growth inhibition of human MDA-MB-231 cells at 10^-5 M incubated for 48 hrs by sulforhodamine B assay; procedure, shortened: as §1
DU-145 = test: Growth inhibition of human DU145 cells at 10^-5 M incubated for 48 hrs by sulforhodamine B assay; procedure, shortened: as §1
UO-31 = test: Growth inhibition of human UO31 cells at 10^-5 M incubated for 48 hrs by sulforhodamine B assay; procedure, shortened: as §2
PC-3 = test: Growth inhibition of human PC3 cells at 10^-5 M incubated for 48 hrs by sulforhodamine B assay; procedure, shortened: as §1
SN12C = test: Growth inhibition of human SN12C cells at 10^-5 M incubated for 48 hrs by sulforhodamine B assay; procedure, shortened: as §1
TK-10 = test: Growth inhibition of human TK10 cells at 10^-5 M incubated for 48 hrs by sulforhodamine B assay; procedure, shortened: as §2
RXF 393 = test: Growth inhibition of human RXF393 cells at 10^-5 M incubated for 48 hrs by sulforhodamine B assay; procedure, shortened: as §1
ACHN = test: Growth inhibition of human ACHN cells at 10^-5 M incubated for 48 hrs by sulforhodamine B assay; procedure, shortened: as §1
CAKI-1 = test: Growth inhibition of human Caki1 cells at 10^-5 M incubated for 48 hrs by sulforhodamine B assay; procedure, shortened: as §1
A498 = test: Growth inhibition of human A498 cells at 10^-5 M incubated for 48 hrs by sulforhodamine B assay; procedure, shortened: as §1
786-0 = test: Growth inhibition of human 786-0 cells at 10^-5 M incubated for 48 hrs by sulforhodamine B assay; procedure, shortened: as §1
NCI/ADR-RES = test: Growth inhibition of human NCI/ADR-RES cells at 10^-5 M incubated for 48 hrs by sulforhodamine B assay; procedure, shortened: as §1
SK-OV-3 = test: Growth inhibition of human SKOV3 cells at 10^-5 M incubated for 48 hrs by sulforhodamine B assay; procedure, shortened: as §1
OVCAR-8 = test: Growth inhibition of human OVCAR8 cells at 10^-5 M incubated for 48 hrs by sulforhodamine B assay; procedure, shortened: as §1
OVCAR-4 = test: Growth inhibition of human OVCAR4 cells at 10^-5 M incubated for 48 hrs by sulforhodamine B assay; procedure, shortened: as §1
OVCAR-5 = test: Growth inhibition of human OVCAR5 cells at 10^-5 M incubated for 48 hrs by sulforhodamine B assay; procedure, shortened: as §1
IGROV-1 = test: Growth inhibition of human IGROV1 cells at 10^-5 M incubated for 48 hrs by sulforhodamine B assay; procedure, shortened: as §1
OVCAR-3 = test: Growth inhibition of human OVCAR3 cells at 10^-5 M incubated for 48 hrs by sulforhodamine B assay; procedure, shortened: as §1
UACC-62 = test: Growth inhibition of human UACC62 cells at 10^-5 M incubated for 48 hrs by sulforhodamine B assay; procedure, shortened: as §2
SK-MEL-5 = test: Growth inhibition of human SK-MEL-5 cells at 10^-5 M incubated for 48 hrs by sulforhodamine B assay; procedure, shortened: as §1
UACC-257 = test: Growth inhibition of human UACC257 cells at 10^-5 M incubated for 48 hrs by sulforhodamine B assay; procedure, shortened: as §2
SK-MEL-28 = test: Growth inhibition of human SK-MEL-28 cells at 10^-5 M incubated for 48 hrs by sulforhodamine B assay; procedure, shortened: as §1
MDA-MB-435 = test: Growth inhibition of human MDA-MB-435 cells at 10^-5 M incubated for 48 hrs by sulforhodamine B assay; procedure, shortened: as §1
SK-MEL-2 = test: Growth inhibition of human SK-MEL-2 cells at 10^-5 M incubated for 48 hrs by sulforhodamine B assay; procedure, shortened: as §1
M14 = test: Growth inhibition of human M14 cells at 10^-5 M incubated for 48 hrs by sulforhodamine B assay; procedure, shortened: as §1
U-251 = test: Growth inhibition of human U251 cells at 10^-5 M incubated for 48 hrs by sulforhodamine B assay; procedure, shortened: as §2
LOX IMVI = test: Growth inhibition of human LOXIMVI cells at 10^-5 M incubated for 48 hrs by sulforhodamine B assay; procedure, shortened: as §1
SNB-19 = test: Growth inhibition of human SNB19 cells at 10^-5 M incubated for 48 hrs by sulforhodamine B assay; procedure, shortened: as §1
SNB-75 = test: Growth inhibition of human SNB75 cells at 10^-5 M incubated for 48 hrs by sulforhodamine B assay; procedure, shortened: as §1
SF-539 = test: Growth inhibition of human SF539 cells at 10^-5 M incubated for 48 hrs by sulforhodamine B assay; procedure, shortened: as §1
SF-268 = test: Growth inhibition of human SF268 cells at 10^-5 M incubated for 48 hrs by sulforhodamine B assay; procedure, shortened: as §1
SF-295 = test: Growth inhibition of human SF295 cells at 10^-5 M incubated for 48 hrs by sulforhodamine B assay; procedure, shortened: as §1
SW-620 = test: Growth inhibition of human SW620 cells at 10^-5 M incubated for 48 hrs by sulforhodamine B assay; procedure, shortened: as §2
HT-29 = test: Growth inhibition of human HT-29 cells at 10^-5 M incubated for 48 hrs by sulforhodamine B assay; procedure, shortened: as §1
KM12 = test: Growth inhibition of human KM12 cells at 10^-5 M incubated for 48 hrs by sulforhodamine B assay; procedure, shortened: as §1
HCT-116 = test: Growth inhibition of human HCT116 cells at 10^-5 M incubated for 48 hrs by sulforhodamine B assay; procedure, shortened: as §1
HCT-15 = test: Growth inhibition of human HCT15 cells at 10^-5 M incubated for 48 hrs by sulforhodamine B assay; procedure, shortened: as §1
HCC 2998 = test: Growth inhibition of human HCC2998 cells at 10^-5 M incubated for 48 hrs by sulforhodamine B assay; procedure, shortened: as §1
NCI-H522 = test: Growth inhibition of human NCI-H522 cells at 10^-5 M incubated for 48 hrs by sulforhodamine B assay; procedure, shortened: as §1
COLO 205 = test: Growth inhibition of human COLO205 cells at 10^-5 M incubated for 48 hrs by sulforhodamine B assay; procedure, shortened: as §1
NCI-H460 = test: Growth inhibition of human NCI-H460 cells at 10^-5 M incubated for 48 hrs by sulforhodamine B assay; procedure, shortened: as §1
NCI-H23 = test: Growth inhibition of human NCI-H23 cells at 10^-5 M incubated for 48 hrs by sulforhodamine B assay; procedure, shortened: as §1
NCI-H322M = test: Growth inhibition of human NCI-H322M cells at 10^-5 M incubated for 48 hrs by sulforhodamine B assay; procedure, shortened: as §1
NCI-H226 = test: Growth inhibition of human NCI-H226 cells at 10^-5 M incubated for 48 hrs by sulforhodamine B assay; procedure, shortened: as §1
HOP-62 = test: Growth inhibition of human HOP62 cells at 10^-5 M incubated for 48 hrs by sulforhodamine B assay; procedure, shortened: as §1
HOP-92 = test: Growth inhibition of human HOP92 cells at 10^-5 M incubated for 48 hrs by sulforhodamine B assay; procedure, shortened: as §1
A549 = test: Growth inhibition of human A549/ATCC cells at 10^-5 M incubated for 48 hrs by sulforhodamine B assay; procedure, shortened: as §1
EKVX = test: Growth inhibition of human EKVX cells at 10^-5 M incubated for 48 hrs by sulforhodamine B assay; procedure, shortened: as §1
SR = test: Growth inhibition of human SR cells at 10^-5 M incubated for 48 hrs by sulforhodamine B assay; procedure, shortened: as §1
MOLT-4 = test: Growth inhibition of human MOLT4 cells at 10^-5 M incubated for 48 hrs by sulforhodamine B assay; procedure, shortened: as §1
RPMI-8226 = test: Growth inhibition of human RPMI8226 cells at 10^-5 M incubated for 48 hrs by sulforhodamine B assay; procedure, shortened: as §1
K562 = test: Growth inhibition of human K562 cells at 10^-5 M incubated for 48 hrs by sulforhodamine B assay; procedure, shortened: as §1
CCRF-CEM = test: Growth inhibition of human CCRF-CEM cells at 10^-5 M incubated for 48 hrs by sulforhodamine B assay; procedure, shortened: as §1
HL-60(TB) = test: Growth inhibition of human HL-60(TB) cells at 10^-5 M incubated for 48 hrs by sulforhodamine B assay
Procedure, shortened: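 Run in the NCI59 cell-line one-dose screen, with each compound tested at a single concentration of 1 × 10−5 M.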

Measured: growth inhibition (GI)

CC[C@H](C)C(=O)O[C@@H]1[C@@H]2[C@@H](OC(=O)C(C)C)[C@@]34O[C@]2(O)[C@@](C)([C@@H](CC(=O)OC)C1(C)C)[C@H]3CC[C@]1(C)C4=CC(=O)O[C@H]1C1=CC(O)OC1=O (stereo partly drawn)
inactive: BT-549 | T47D | Hs-578T | MCF7 | MDA-MB-231 | DU-145 | UO-31 | PC-3 | SN12C | TK-10 | RXF 393 | ACHN | CAKI-1 | A498 | 786-0 | NCI/ADR-RES | SK-OV-3 | OVCAR-8 | OVCAR-4 | OVCAR-5 | IGROV-1 | OVCAR-3 | UACC-62 | SK-MEL-5 | UACC-257 | SK-MEL-28 | MDA-MB-435 | SK-MEL-2 | M14 | U-251 | LOX IMVI | SNB-19 | SNB-75 | SF-539 | SF-268 | SF-295 | SW-620 | HT-29 | KM12 | HCT-116 | HCT-15 | HCC 2998 | NCI-H522 | COLO 205 | NCI-H460 | NCI-H23 | NCI-H322M | NCI-H226 | HOP-62 | HOP-92 | A549 | EKVX | SR | MOLT-4 | RPMI-8226 | K562 | CCRF-CEM | HL-60(TB)
